Data set [1] can be described thus: Lipophilicity of the compound assessed as capacity factor by HPLC analysis. The format is physicochemical. A digest of the protocol:
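Reversed-phase C18 HPLC (4.6 × 250 mm, 5 μm), 1 mL/min, acidified acetonitrile gradient 20→80% B over 30 min, diode-array detection. Capacity factor K = (tR − t0)/t0, where t0 is the retention time of the AA standard.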

For data set [2], the system named is Caco-2. Description: Induction of apoptosis in human Caco2 cells assessed as early apoptotic cells at 100 uM measured after 24 hrs by Alexa Fluor 488 Annexin V/propidium iodide staining-based flow cytometry (reference value: 3.9%). Type of data set: functional. In general terms: In flow cytometry, cells or beads pass a laser one at a time.
Data set [3] is described as follows: Cell cycle arrest in human Caco2 cells assessed as accumulation at S-phase at 100 uM measured after 24 to 36 hrs by propidium iodide staining-based flow cytometry (reference value: 18 to 19.5%). The format is functional. The following applies: Caco-2. In short, it runs like this:
(§1)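 Caco-2 cells grown in six-well plates, treated 24–36 h, compared with vehicle-treated cells. Harvested by trypsinization, PBS-washed, fixed in 70% ethanol at 4 °C for at least 30 min. Then RNase A for 1 h at 37 °C, propidium iodide (final 50 μg/mL) for 1 h at 37 °C, and analysed by flow cytometry. Means of three independent experiments.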

Data set [4] can be described thus: Cell cycle arrest in human Caco2 cells assessed as accumulation at G2-phase at 100 uM measured after 24 to 36 hrs by propidium iodide staining-based flow cytometry (reference value: 28%). The format is functional. Conditions: Caco-2. A digest of the protocol:
as §1

Data set [5] can be described thus: Growth inhibition of human MCF7 cells measured after 72 hrs by MTT assay. Type of data set: functional. Conditions: MCF7, 72 h. A digest of the protocol: (§2)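 Cells plated at (2.5−3.0) × 10^3 per 0.33 cm2, treated after 24 h with 0.01−100 μM (final) for 3 days at 37 °C, 5% CO2; controls got 0.5−1% DMSO. MTT read at 570 nm, 6−8 wells per value.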
(In general: Tetrazolium dyes change colour on reduction, which living cells bring about.)

Data set [6] has as its system Caco-2. Put plainly: Induction of apoptosis in human Caco2 cells assessed as late apoptotic cells at 100 uM measured after 24 hrs by Alexa Fluor 488 Annexin V/propidium iodide staining-based flow cytometry (reference value: 1.8%). The format is functional.
The test system of data set [7] is Caco-2. Put plainly: Induction of apoptosis in human Caco2 cells assessed as viable cells at 100 uM measured after 24 hrs by Alexa Fluor 488 Annexin V/propidium iodide staining-based flow cytometry (reference value: 95.1%). Type of data set: functional. The following applies: Caco-2, 24 h, read-out: Activity.
For data set [8], the system named is Caco-2. Put plainly: Induction of apoptosis in human Caco2 cells assessed as necrotic cells at 100 uM measured after 24 hrs by Alexa Fluor 488 Annexin V/propidium iodide staining-based flow cytometry (reference value: […]). Type of data set: functional.
Data set [9] is described as follows: Growth inhibition of human PC3 cells measured after 72 hrs by MTT assay. Type of data set: functional. The following applies: PC-3, 72 h. A digest of the protocol:
as §2

A short description of data set [10]: Growth inhibition of human Caco2 cells measured after 72 hrs by MTT assay. The format is functional. The following applies: Caco-2, 72 h. A digest of the protocol: as §2
Data set [11] can be described thus: Cell cycle arrest in human Caco2 cells assessed as accumulation at G0/G1 phase at 100 uM measured after 24 to 36 hrs by propidium iodide staining-based flow cytometry (reference value: 51.1%). The format is functional. Conditions: Caco-2. In short, it runs like this:
as §1

Data set [12] in a line: Cell cycle arrest in human Caco2 cells assessed as accumulation at sub-G1 phase at 100 uM measured after 24 to 36 hrs by propidium iodide staining-based flow cytometry. The format is functional. The following applies: Caco-2. In short, it runs like this: as §1

Consider `Cc1ccc(CNC(=O)/C=C/c2cc(O)c3c(c2)[C@@H](C(=O)NCc2ccc(C)cc2)[C@H](c2ccc(O)c(O)c2)O3)cc1` (racemic), for which the K in data set [1] turned out to be 7.89.
With `COc1cc([C@@H]2Oc3c(OC)cc(/C=C/C(=O)NCc4ccc(C)cc4)cc3[C@H]2C(=O)NCc2ccc(C)cc2)ccc1O` (racemic), the K in data set [1] was 8.45.
Regarding `COc1cc(CNC(=O)/C=C/c2cc(O)c3c(c2)[C@@H](C(=O)NCc2cc(OC)c(OC)c(OC)c2)[C@H](c2ccc(O)c(O)c2)O3)cc(OC)c1OC` (racemic), in data set [1], the K is listed as 5.69.
`O=c1[nH]cc(F)c(=O)[nH]1` [FLUOROURACIL]: the Activity in data set [2] is 56.2%; in data set [3], 37.5 to 39.8%; in data set [4] it was 1.9%; in data set [6], 5.3%; in data set [8], 0.3%; in data set [11] it was 50.1%. Besides, the Activity in data set [12] came out at 10.4%. Further, the values for the concentration for 50% growth inhibition (GI50) in data set [5], in data set [9] and in data set [10] were 3.6 to 3.8 µM, 4.1 to 6.3 µM and 3.3 to 4.2 µM, respectively. Besides, the viability at 100 µM in [7] came to 36.8%.
As for `COc1cc(CNC(=O)/C=C/c2ccc3c(c2)[C@@H](C(=O)NCc2cc(OC)c(OC)c(OC)c2)[C@H](c2ccc(O)cc2)O3)cc(OC)c1OC` (racemic), the K in data set [1] is given as 6.35.
As for `COc1cc([C@@H]2Oc3c(OC)cc(/C=C/C(=O)NCCc4ccc(O)cc4)cc3[C@H]2C(=O)NCCc2ccc(O)cc2)ccc1O` (racemic) [GROSSAMIDE], the K in data set [1] is given as 2.32. For the same compound, the 50% growth inhibitory concentration (GI50) in [5] is 24 µM; in data set [9], 21 µM; in [10] it was more than 100 µM.
Consider `COc1cc([C@@H]2Oc3c(OC)cc(/C=C/C(=O)NCc4cc(OC)c(OC)c(OC)c4)cc3[C@H]2C(=O)NCc2cc(OC)c(OC)c(OC)c2)ccc1O` (racemic), for which, in data set [1], the K turned out to be 6.32.
For the compound `O=C(/C=C/c1ccc2c(c1)[C@@H](C(=O)NCCc1ccc(O)cc1)[C@H](c1ccc(O)cc1)O2)NCCc1ccc(O)cc1` (racemic), the K in data set [1] was found to be 5.2. The 50% growth inhibitory concentration (GI50) stood at 33.2 µM in [5], 26 µM in [9] and 28.9 µM in data set [10].
For `O=C(/C=C/c1cc(O)c2c(c1)[C@@H](C(=O)NCCc1ccc(O)cc1)[C@H](c1ccc(O)c(O)c1)O2)NCCc1ccc(O)cc1` (racemic), the K in [1] was found to be 0.56. Also, the results for the GI50 in data set [5], in data set [9] and in data set [10] were 39.7 µM, 66 µM and more than 10 µM, respectively.
Turning to `Cc1ccc(CNC(=O)/C=C/c2ccc3c(c2)[C@@H](C(=O)NCc2ccc(C)cc2)[C@H](c2ccc(O)cc2)O3)cc1` (racemic), the K in [1] was determined as 8.36.

The term GI50 denotes the concentration giving 50% growth inhibition. A low value points to greater sensitivity of the cells.

The values above are taken from ChEMBL document CHEMBL3865834, “Dihydrobenzofuran Neolignanamides: Laccase-Mediated Biomimetic Synthesis and Antiproliferative Activity” (J Nat Prod, 2016).
